Source: ChEMBL document CHEMBL5705905, “Pharmacological targeting of kinases MST1 and MST2 augments tissue repair and regeneration” (Sci Transl Med, 2016)
The source made the active and inactive calls. No cut-off for these calls is given here.

Assays:
[1] = target: Phosphatidylinositol 5-phosphate 4-kinase type-2 beta (Homo sapiens) (UniProt P78356); experiment: Inhibition of PIP5K2B (unknown origin) assessed as remaining activity at 1 uM by Kinome scan method relative to control
[2] = target: Serine/threonine-protein kinase SIK1 (Homo sapiens) (UniProt P57059); experiment: Inhibition of SIK (unknown origin) assessed as remaining activity at 1 uM by Kinome scan method relative to control
[3] = target: Serine/threonine-protein kinase TAO2 (Homo sapiens, UniProt Q9UL54); experiment: Inhibition of TAOK2 (unknown origin) in presence of ATP by enzymatic assay
[4] = target: Leucine-rich repeat serine/threonine-protein kinase 2 (Homo sapiens) (UniProt Q5S007); experiment: Inhibition of LRRK2 (unknown origin) assessed as remaining activity at 1 uM by Kinome scan method relative to control
[5] = target: cAMP-dependent protein kinase catalytic subunit PRKX (Homo sapiens) (UniProt P51817); experiment: Inhibition of PRKX (unknown origin) assessed as remaining activity at 1 uM by Kinome scan method relative to control
[6] = target: Serine/threonine-protein kinase Nek11 (Homo sapiens) (UniProt Q8NG66); experiment: Inhibition of NEK11 (unknown origin) assessed as remaining activity at 1 uM by Kinome scan method relative to control
[7] = Toxicity in mouse assessed as cancer cell growth at 1 mg/kg, ip administered for 2 months; format: organism-based; details: in vivo, 1460 h
How it was run: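 Wild-type mice were given 1 mg/kg i.p. daily for 2 months and examined for cancer growth and serum α-fetoprotein.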

[8] = tested on: Tyrosine-protein kinase ABL1 (Homo sapiens), P00519 [Q252H]; experiment: Inhibition of phosphorylated ABL1 Q252H mutant (unknown origin) assessed as remaining activity at 1 uM by Kinome scan method relative to control
[9] = target: Mitogen-activated protein kinase 8 (Homo sapiens) (UniProt P45983); experiment: Inhibition of JNK1 (unknown origin) assessed as remaining activity at 1 uM by Kinome scan method relative to control
Sequence of Mitogen-activated protein kinase 8 (Homo sapiens) (P45983 whole entry, the tested form may be a part): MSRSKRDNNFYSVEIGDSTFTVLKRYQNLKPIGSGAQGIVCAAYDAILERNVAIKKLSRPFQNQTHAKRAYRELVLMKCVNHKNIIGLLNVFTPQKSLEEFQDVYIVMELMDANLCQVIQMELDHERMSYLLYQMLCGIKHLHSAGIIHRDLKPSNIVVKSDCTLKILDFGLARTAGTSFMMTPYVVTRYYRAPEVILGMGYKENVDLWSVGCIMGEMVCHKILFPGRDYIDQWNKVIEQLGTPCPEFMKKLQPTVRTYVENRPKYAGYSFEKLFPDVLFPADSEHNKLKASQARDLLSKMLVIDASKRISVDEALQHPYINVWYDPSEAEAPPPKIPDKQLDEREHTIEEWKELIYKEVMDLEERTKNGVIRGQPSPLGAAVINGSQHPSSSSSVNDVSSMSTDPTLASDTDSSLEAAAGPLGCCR

[10] = target: Ribosomal protein S6 kinase alpha-1 (Homo sapiens) (UniProt Q15418); experiment: Inhibition of N-terminal kinase domain RSK1 (unknown origin) assessed as remaining activity at 1 uM by Kinome scan method relative to control
[11] = target: Serine/threonine-protein kinase 35 (Homo sapiens) (UniProt Q8TDR2); experiment: Inhibition of STK35 (unknown origin) assessed as remaining activity at 1 uM by Kinome scan method relative to control
Sequence of Serine/threonine-protein kinase 35 (Homo sapiens) (Q8TDR2 whole entry): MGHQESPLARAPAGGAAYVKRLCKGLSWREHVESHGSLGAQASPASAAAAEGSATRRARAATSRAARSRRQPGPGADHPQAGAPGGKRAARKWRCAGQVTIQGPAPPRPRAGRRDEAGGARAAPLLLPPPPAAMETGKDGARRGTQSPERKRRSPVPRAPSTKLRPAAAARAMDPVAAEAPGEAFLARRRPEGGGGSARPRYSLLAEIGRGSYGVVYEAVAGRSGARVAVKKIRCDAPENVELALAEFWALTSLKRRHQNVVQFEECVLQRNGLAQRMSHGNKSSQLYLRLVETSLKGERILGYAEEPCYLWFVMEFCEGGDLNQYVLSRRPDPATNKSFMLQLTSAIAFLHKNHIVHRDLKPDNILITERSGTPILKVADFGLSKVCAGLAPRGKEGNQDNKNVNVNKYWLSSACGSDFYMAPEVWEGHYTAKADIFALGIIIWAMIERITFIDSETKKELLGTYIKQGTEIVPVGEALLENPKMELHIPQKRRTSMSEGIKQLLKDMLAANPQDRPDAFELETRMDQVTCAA

[12] = Inhibition of recombinant His-tagged full-length MST1 Y101F mutant (unknown origin) expressing in Escherichia coli assessed as MOB1 phosphorylation level incubated for 15 min by immunoblot analysis; design: species or system Homo sapiens
[13] = target: Tyrosine-protein kinase TXK (Homo sapiens) (UniProt P42681); experiment: Inhibition of TXK (unknown origin) assessed as remaining activity at 1 uM by Kinome scan method relative to control
Homo sapiens = species on record: Homo sapiens; experiment: Inhibition of ALK C1156V mutant (unknown origin) assessed as remaining activity at 1 uM by Kinome scan method relative to control
How it was run: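 KINOMEscan active-site-dependent competition-binding panel of 468 kinases, compound at 1 μM from a DMSO stock. Result reported as ctrl% = (test signal − positive control signal)/(negative control signal − positive control signal) × 100. The negative control is DMSO (100%) and the positive control is a control compound (0%). Lower ctrl% means tighter binding.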

[14] = tested on: Mast/stem cell growth factor receptor Kit (Homo sapiens), P10721 [V559D,T670I]; experiment: Inhibition of KIT V559D/T670I mutant (unknown origin) assessed as remaining activity at 1 uM by Kinome scan method relative to control
Sequence of Mast/stem cell growth factor receptor Kit (Homo sapiens), P10721 [V559D,T670I] (P10721 whole entry V559D/T670I): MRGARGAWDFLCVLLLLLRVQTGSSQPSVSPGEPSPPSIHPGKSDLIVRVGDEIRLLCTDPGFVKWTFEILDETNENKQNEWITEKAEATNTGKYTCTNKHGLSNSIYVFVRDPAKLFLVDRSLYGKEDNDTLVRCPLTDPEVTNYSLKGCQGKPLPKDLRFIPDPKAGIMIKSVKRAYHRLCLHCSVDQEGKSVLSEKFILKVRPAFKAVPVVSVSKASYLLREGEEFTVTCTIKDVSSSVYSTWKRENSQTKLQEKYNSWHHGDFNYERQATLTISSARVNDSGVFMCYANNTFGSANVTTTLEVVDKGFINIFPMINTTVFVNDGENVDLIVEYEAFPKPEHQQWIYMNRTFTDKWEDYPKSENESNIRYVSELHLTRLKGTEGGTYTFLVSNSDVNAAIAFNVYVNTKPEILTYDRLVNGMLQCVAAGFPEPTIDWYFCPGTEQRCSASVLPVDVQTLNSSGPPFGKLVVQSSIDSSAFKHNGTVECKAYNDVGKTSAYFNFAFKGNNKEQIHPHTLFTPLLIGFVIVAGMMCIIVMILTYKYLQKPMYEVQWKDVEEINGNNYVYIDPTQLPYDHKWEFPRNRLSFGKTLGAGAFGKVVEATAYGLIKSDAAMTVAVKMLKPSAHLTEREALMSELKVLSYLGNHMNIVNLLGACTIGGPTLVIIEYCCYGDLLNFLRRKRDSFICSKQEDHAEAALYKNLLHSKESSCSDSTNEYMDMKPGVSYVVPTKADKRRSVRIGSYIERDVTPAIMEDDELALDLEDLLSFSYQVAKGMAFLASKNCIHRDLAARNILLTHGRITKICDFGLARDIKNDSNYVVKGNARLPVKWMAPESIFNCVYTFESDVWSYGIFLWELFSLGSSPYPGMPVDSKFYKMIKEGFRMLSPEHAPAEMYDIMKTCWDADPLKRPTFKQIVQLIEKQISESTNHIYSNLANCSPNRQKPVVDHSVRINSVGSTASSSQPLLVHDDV

[15] = target: Cyclin-dependent kinase 4 (Homo sapiens) (UniProt P11802); experiment: Inhibition of CDK4 (unknown origin) assessed as remaining activity at 1 uM by Kinome scan method relative to control
How it was run: (§1)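 Active-site-dependent competition-binding profiling (KINOMEscan) at 1 μM against a 468-kinase panel; compound supplied from a 10 mM DMSO stock. Read-out is ctrl% = (test signal − positive control signal)/(negative control signal − positive control signal) × 100. DMSO is the negative control (100%) and a control compound the positive control (0%). Lower ctrl% means tighter binding.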

[16] = target: Serine/threonine-protein kinase Nek4 (Homo sapiens) (UniProt P51957); experiment: Inhibition of NEK4 (unknown origin) assessed as remaining activity at 1 uM by Kinome scan method relative to control
[17] = tested on: Phosphatidylinositol 4,5-bisphosphate 3-kinase catalytic subunit alpha isoform (Homo sapiens), P42336 [M1043I]; experiment: Inhibition of PIK3CA M1043I mutant (unknown origin) assessed as remaining activity at 1 uM by Kinome scan method relative to control
[18] = Binding affinity to phosphorylated ABL1 T315I mutant (unknown origin) assessed as dissociation constant; design: species or system Homo sapiens
[19] = target: Serine/threonine-protein kinase TAO2 (Homo sapiens) (UniProt Q9UL54); experiment: Inhibition of TAOK2 (unknown origin) assessed as remaining activity at 1 uM by Kinome scan method relative to control
[20] = target: Death-associated protein kinase 1 (Homo sapiens) (UniProt P53355); experiment: Inhibition of DAPK1 (unknown origin) assessed as remaining activity at 1 uM by Kinome scan method relative to control; how it was run: as §1
[21] = target: Tyrosine-protein kinase Yes (Homo sapiens) (UniProt P07947); experiment: Inhibition of YES (unknown origin) assessed as remaining activity at 1 uM by Kinome scan method relative to control
[22] = target: Microtubule-associated serine/threonine-protein kinase 1 (Homo sapiens) (UniProt Q9Y2H9); experiment: Inhibition of MAST1 (unknown origin) assessed as remaining activity at 1 uM by Kinome scan method relative to control
Sequence of Microtubule-associated serine/threonine-protein kinase 1 (Homo sapiens) (Q9Y2H9 whole entry, looked up): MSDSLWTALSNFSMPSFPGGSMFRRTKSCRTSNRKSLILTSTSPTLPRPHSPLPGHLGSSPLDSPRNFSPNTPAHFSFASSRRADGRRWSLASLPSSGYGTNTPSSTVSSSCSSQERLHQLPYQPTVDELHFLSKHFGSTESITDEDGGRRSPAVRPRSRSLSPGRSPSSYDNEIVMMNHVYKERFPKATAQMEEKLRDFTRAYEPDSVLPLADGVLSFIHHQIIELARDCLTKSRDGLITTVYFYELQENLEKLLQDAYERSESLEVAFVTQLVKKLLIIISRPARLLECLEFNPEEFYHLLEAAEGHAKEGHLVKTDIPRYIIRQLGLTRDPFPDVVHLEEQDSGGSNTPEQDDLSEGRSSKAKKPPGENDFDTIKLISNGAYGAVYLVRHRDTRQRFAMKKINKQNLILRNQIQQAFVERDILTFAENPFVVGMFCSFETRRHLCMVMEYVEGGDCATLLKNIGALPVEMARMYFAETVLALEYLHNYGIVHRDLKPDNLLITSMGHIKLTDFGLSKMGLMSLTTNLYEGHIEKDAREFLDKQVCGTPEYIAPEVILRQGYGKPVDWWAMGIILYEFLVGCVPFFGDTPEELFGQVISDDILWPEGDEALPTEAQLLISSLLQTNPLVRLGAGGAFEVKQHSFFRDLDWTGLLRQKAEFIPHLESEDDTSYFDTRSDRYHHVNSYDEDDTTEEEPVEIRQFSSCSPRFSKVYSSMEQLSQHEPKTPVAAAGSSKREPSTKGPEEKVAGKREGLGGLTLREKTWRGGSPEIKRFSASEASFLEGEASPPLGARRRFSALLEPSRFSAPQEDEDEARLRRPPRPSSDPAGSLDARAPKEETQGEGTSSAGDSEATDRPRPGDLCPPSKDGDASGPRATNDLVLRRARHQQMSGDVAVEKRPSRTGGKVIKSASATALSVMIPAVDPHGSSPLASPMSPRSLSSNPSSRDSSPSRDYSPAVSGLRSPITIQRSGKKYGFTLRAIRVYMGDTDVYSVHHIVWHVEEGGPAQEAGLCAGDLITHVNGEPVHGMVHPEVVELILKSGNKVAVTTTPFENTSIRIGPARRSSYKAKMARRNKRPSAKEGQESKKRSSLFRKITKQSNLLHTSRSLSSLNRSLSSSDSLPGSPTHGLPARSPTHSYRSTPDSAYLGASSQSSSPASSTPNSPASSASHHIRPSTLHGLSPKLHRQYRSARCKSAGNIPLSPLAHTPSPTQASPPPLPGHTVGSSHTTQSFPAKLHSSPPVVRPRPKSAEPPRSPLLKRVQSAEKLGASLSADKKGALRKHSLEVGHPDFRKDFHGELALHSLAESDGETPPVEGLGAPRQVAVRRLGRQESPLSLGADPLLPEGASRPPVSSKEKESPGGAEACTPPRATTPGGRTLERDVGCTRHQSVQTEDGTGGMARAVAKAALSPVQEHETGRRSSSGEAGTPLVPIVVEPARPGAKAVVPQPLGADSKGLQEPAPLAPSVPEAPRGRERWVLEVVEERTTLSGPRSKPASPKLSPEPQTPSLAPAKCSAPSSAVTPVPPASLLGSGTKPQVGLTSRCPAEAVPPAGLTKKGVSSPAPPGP

[23] = target: Tyrosine-protein kinase SYK (Homo sapiens) (UniProt P43405); experiment: Inhibition of SYK (unknown origin) assessed as remaining activity at 1 uM by Kinome scan method relative to control
HepG2 = experiment: Inhibition of Flag-tagged MST1 Y101F/D109A mutant (unknown origin) in human HepG2 cells assessed as MOB1 phosphorylation level at 3 uM by immunoblot analysis; format: cell-based
[24] = target: Calcium/calmodulin-dependent protein kinase type II subunit alpha (Homo sapiens) (UniProt Q9UQM7); experiment: Inhibition of CAMK2A (unknown origin) assessed as remaining activity at 1 uM by Kinome scan method relative to control; how it was run: as §1
Sequence of Calcium/calmodulin-dependent protein kinase type II subunit alpha (Homo sapiens) (Q9UQM7 whole entry): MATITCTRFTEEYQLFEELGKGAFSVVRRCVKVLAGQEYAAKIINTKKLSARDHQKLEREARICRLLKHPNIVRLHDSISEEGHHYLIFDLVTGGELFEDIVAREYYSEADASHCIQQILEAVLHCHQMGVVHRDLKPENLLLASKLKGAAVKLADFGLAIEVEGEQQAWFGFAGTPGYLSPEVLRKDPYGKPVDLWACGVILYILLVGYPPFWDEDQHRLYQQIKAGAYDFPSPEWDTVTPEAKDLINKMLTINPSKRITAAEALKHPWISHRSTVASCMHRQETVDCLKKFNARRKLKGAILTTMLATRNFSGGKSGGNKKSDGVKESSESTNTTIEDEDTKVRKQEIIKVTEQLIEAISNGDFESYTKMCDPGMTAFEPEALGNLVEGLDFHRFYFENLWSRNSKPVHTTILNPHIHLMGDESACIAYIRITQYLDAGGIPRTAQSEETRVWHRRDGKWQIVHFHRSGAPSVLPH

[25] = tested on: Mast/stem cell growth factor receptor Kit (Homo sapiens), P10721 [D816V]; experiment: Inhibition of KIT D816V mutant (unknown origin) assessed as remaining activity at 1 uM by Kinome scan method relative to control
[26] = target: Non-receptor tyrosine-protein kinase TNK1 (Homo sapiens) (UniProt Q13470); experiment: Inhibition of TNK1 (unknown origin) assessed as remaining activity at 1 uM by Kinome scan method relative to control
Sequence of Non-receptor tyrosine-protein kinase TNK1 (Homo sapiens) (Q13470 whole entry): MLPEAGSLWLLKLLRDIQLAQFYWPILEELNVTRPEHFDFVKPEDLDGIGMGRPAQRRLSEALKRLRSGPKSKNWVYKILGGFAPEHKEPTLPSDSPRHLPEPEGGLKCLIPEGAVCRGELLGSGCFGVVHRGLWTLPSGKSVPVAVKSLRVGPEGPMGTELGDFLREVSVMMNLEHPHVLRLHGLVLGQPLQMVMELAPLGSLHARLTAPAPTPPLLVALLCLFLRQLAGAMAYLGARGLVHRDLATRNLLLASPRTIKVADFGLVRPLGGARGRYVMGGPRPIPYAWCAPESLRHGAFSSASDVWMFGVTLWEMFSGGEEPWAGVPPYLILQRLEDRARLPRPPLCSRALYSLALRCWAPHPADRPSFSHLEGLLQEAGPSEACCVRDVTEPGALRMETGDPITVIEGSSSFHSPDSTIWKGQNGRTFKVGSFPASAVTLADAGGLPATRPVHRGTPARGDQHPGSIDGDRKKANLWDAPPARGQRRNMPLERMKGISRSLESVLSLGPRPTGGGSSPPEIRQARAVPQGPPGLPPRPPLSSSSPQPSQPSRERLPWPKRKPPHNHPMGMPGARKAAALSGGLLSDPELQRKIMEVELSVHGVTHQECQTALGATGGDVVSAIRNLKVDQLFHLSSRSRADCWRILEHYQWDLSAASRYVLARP

Sequence of Phosphatidylinositol 5-phosphate 4-kinase type-2 beta (Homo sapiens) (P78356 whole entry): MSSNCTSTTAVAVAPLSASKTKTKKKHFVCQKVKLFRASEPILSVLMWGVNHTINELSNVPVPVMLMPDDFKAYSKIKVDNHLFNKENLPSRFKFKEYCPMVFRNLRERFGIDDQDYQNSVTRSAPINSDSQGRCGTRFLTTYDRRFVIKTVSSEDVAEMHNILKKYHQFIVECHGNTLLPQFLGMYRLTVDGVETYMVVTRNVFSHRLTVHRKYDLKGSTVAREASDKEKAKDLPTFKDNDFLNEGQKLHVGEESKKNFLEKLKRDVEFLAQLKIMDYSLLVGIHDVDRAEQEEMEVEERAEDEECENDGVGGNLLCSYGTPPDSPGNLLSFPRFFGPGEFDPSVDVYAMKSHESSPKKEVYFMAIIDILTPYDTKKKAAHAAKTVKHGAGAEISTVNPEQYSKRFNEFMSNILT

CN1C(=O)c2sccc2N(C)c2nc(Nc3ccc(S(N)(=O)=O)cc3)ncc21
Activity [1]: 100%
Activity [2]: 100%
IC50 [3]: 134 nM
Activity [4]: 37%
Activity [5]: 100%
Activity [6]: 100%
Activity [7]: Non-Toxic
Activity [8]: 6.8%
Activity [9]: 81%
Activity [10]: 91%
Activity [11]: 100%
IC50 [12]: 355 nM
Activity [13]: 90%
Activity (Homo sapiens): 95%
Activity [14]: 88%
Activity [15]: 86%
Activity [16]: 94%
Activity [17]: 77%
Kd [18]: 14 nM
Activity [19]: 3.4%
Activity [20]: 91%
Activity [21]: 100%
Activity [22]: 80%
Activity [23]: 90%
inhibition (HepG2): Active
Activity [24]: 77%
Activity [25]: 94%
Activity [26]: 69%
